Results reported in ChEMBL document CHEMBL3526115, “Differences in the pharmacokinetics of 4-amino-3-chlorophenyl hydrogen sulfate, a metabolite of resatorvid, in rats and dogs” (Drug Metab Dispos, 2012).

Assays:
[1] = Total body clearance in Beagle dog at 0.5 mg/kg, iv administered as bolus dose by HPLC-based liquid scintillation counting analysis; type: ADME, organism-based, Canis lupus familiaris; parameters: dose 0.5 mg/kg, route intravenous; conditions: in vivo
In short: (§1)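 [14C]M-III in saline given as a single iv bolus at 0.5 mg/kg to male rats (tail-vein blood, 5 min–24 h) or male beagle dogs (cephalic-vein blood, 5 min–168 h). Heparinized plasma counted for radioactivity; M-III quantified by HPLC with fraction collection and liquid scintillation counting. C5 min read directly; terminal t1/2 by linear regression, kel = ln2/t1/2, Vd = dose/back-extrapolated C0, CLtot = dose/AUCinf. Mean ± S.D., n = 3.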

[2] = In vitro plasma protein binding in rat at 0.5 ug/ml by ultrafiltration method; type: ADME, cell-free; conditions: read-out: PPB (converted)
In short: (§2)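 [14C]M-III in saline was added to rat or dog plasma at final 0.5, 5 and 50 µg/ml. Plasma was ultrafiltered by centrifugation at 1500g and 37°C for 10 min, and 14C was measured in plasma and filtrate. Mean ± S.D., n = 3.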

[3] = Total body clearance in Crj:CD(SD)IGS rat at 0.125 mg/hr, iv administered as continuous infusion by HPLC based liquid scintillation counting analysis in presence of 31 mg/hr/kg probenecid; type: ADME, organism-based; conditions: in vivo, with probenecid 31 mg/hr/kg
In short: (§3)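 Rats received a continuous iv infusion of [14C]M-III at 0.125 mg/rat/h, with probenecid co-infused at 16, 31 or 62 mg/h/kg or vehicle alone, for 5 h. Arterial plasma was sampled during infusion. CLtot = infusion rate / steady-state plasma M-III (120–180 min). Unbound fraction was measured by ultrafiltration of 5-h plasma (10,000 MWCO, 1500g, 37°C, 10 min). CLint = CLtot / unbound ratio.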

[4] = Elimination rate constant in Beagle dog at 0.5 mg/kg, iv administered as bolus dose by HPLC-based liquid scintillation counting analysis; type: ADME, organism-based, Canis lupus familiaris; parameters: dose 0.5 mg/kg, route intravenous; conditions: in vivo; in short: as §1
[5] = In vitro plasma protein binding in rat at 5 ug/ml by ultrafiltration method; type: ADME, cell-free; conditions: read-out: PPB (converted); in short: as §2
[6] = In vivo plasma protein binding in Beagle dog at 0.5 mg/kg, iv administered as bolus dose by ultrafiltration method; type: ADME, organism-based, Canis lupus familiaris; parameters: dose 0.5 mg/kg, route intravenous; conditions: read-out: PPB (converted)
In short: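 Plasma was taken from beagle dogs 24 h after a 0.5 mg/kg iv bolus of [14C]M-III (cephalic vein). Binding was determined by ultrafiltration (1500g, 37°C, 10 min), with 14C measured in plasma and filtrate.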

[7] = In vitro plasma protein binding in rat at 50 ug/ml by ultrafiltration method; type: ADME, cell-free; conditions: read-out: PPB (converted); in short: as §2
[8] = In vivo plasma protein binding in Crj:CD(SD)IGS rat at 0.125 mg/hr, iv administered as continuous infusion by ultrafiltration method in presence of 16 mg/hr/kg probenecid; type: ADME, organism-based; conditions: with probenecid 16 mg/hr/kg, read-out: PPB (converted); in short: as §3
Rattus norvegicus = experiment: Intrinsic total body clearance in Crj:CD(SD)IGS rat at 0.125 mg/hr, iv administered as continuous infusion by HPLC based liquid scintillation counting analysis in presence of 62 mg/hr/kg probenecid; type: ADME, organism-based; conditions: in vivo; in short: as §3
[9] = Terminal half life in Crj:CD(SD)IGS rat at 0.5 mg/kg, iv administered as bolus dose by HPLC-based liquid scintillation counting analysis; type: ADME, organism-based; parameters: dose 0.5 mg/kg, route intravenous; conditions: in vivo, read-out: beta t1/2 (converted); in short: as §1
Plasma [10] = experiment: Plasma concentration in Beagle dog at 0.5 mg/kg, iv administered as bolus dose by HPLC based liquid scintillation counting analysis; type: ADME, organism-based, Canis lupus familiaris; parameters: dose 0.5 mg/kg, route intravenous; conditions: in vivo
[11] = In vivo plasma protein binding in Crj:CD(SD)IGS rat at 0.125 mg/hr, iv administered as continuous infusion by ultrafiltration method in presence of 31 mg/hr/kg probenecid; type: ADME, organism-based; conditions: with probenecid 31 mg/hr/kg, read-out: PPB (converted); in short: as §3
[12] = Total body clearance in Crj:CD(SD)IGS rat at 0.5 mg/kg, iv administered as bolus dose by HPLC-based liquid scintillation counting analysis; type: ADME, organism-based; parameters: dose 0.5 mg/kg, route intravenous; conditions: in vivo; in short: as §1
Plasma [13] = experiment: Plasma concentration in Crj:CD(SD)IGS rat at 0.125 mg/hr, iv administered as continuous infusion by HPLC based liquid scintillation counting analysis; type: ADME, organism-based; conditions: in vivo
In short: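 Rats were continuously infused iv with [14C]M-III at 0.125 mg/rat/h, plus probenecid (4.7, 9.4, 18.6 mg/rat/h) or vehicle. Femoral-artery blood was taken at 0.5, 1, 2, 3 and 4 h, with terminal aortic blood at 5 h. Plasma radioactivity was measured, with probenecid quantified by HPLC-UV at 240 nm against spiked-plasma calibration from 0.1 to 100 µg/ml.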

[14] = Unbound fraction in Crj:CD(SD)IGS rat plasma at 0.125 mg/hr, iv administered as continuous infusion by ultrafiltration method in presence of 31 mg/hr/kg probenecid; type: ADME, organism-based; conditions: with probenecid 31 mg/hr/kg; in short: as §3
[15] = Drug excretion in Beagle dog urine assessed as excretion ratio of [14C] at 0.5 mg/kg, iv administered as bolus dose measured from 0 to 168 hrs by HPLC-based liquid scintillation counting analysis; type: ADME, organism-based, Canis lupus familiaris; parameters: dose 0.5 mg/kg, route intravenous; conditions: in vivo
In short: (§4)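 Male rats in metabolic cages with urine/feces separator, or beagle dogs, after a 0.5 mg/kg iv bolus of [14C]M-III in saline. Radioactivity in urine and feces collected 0–24 h (rats) or 0–168 h (dogs) was counted and expressed as percent of dose. Mean ± S.D., n = 3.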

[16] = AUC infinity in Crj:CD(SD)IGS rat at 0.5 mg/kg, iv administered as bolus dose by HPLC-based liquid scintillation counting analysis; type: ADME, organism-based; parameters: time infinity, dose 0.5 mg/kg, route intravenous; conditions: plasma
In short: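 Male Crj:CD(SD)IGS rats (285–324 g, 8 weeks) were given [14C]M-III in saline (0.5 mg/ml) as an IV bolus of 0.5 mg–2.6 MBq/kg. Tail-vein blood was sampled from 5 min to 24 h to give heparinized plasma. After acetonitrile deproteinization, samples went through HPLC with fraction collection and scintillation counting. AUCinf = AUClast + Clast/kel, with terminal kel from linear regression; n = 3.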

[17] = Apparent volume of distribution in Crj:CD(SD)IGS rat at 0.5 mg/kg, iv administered as bolus dose by HPLC-based liquid scintillation counting analysis; type: ADME, organism-based; parameters: dose 0.5 mg/kg, route intravenous; conditions: in vivo, read-out: Vd(app); in short: as §1
[18] = Drug uptake in Beagle dog plasma at 0.5 mg/kg, iv administered as bolus dose after 5 mins by HPLC-based liquid scintillation counting analysis; type: ADME, organism-based, Canis lupus familiaris; parameters: dose 0.5 mg/kg, route intravenous; in short: as §1
[19] = Drug recovery in Beagle dog urine at 0.5 mg/kg, iv administered as bolus dose measured from 0 to 168 hrs by HPLC-based liquid scintillation counting analysis; type: ADME, organism-based, Canis lupus familiaris; parameters: dose 0.5 mg/kg, route intravenous; conditions: read-out: Drug recovery
In short: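 After a 0.5 mg/kg iv bolus of [14C]M-III, urine was collected 0–24 h (rat) or 0–168 h (dog) and injected directly onto HPLC with fraction collection and scintillation counting. M-III in urine was derived from the urinary 14C excretion ratio and the [14C]M-III composition. CLrenal = urinary M-III amount / AUC0–24 h (rat) or AUC0–168 h (dog). Unbound CLrenal = CLrenal / free fraction.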

[20] = Drug excretion in Beagle dog feces assessed as excretion ratio of [14C] at 0.5 mg/kg, iv administered as bolus dose measured from 0 to 168 hrs by HPLC-based liquid scintillation counting analysis; type: ADME, organism-based, Canis lupus familiaris; parameters: dose 0.5 mg/kg, route intravenous; conditions: in vivo; in short: as §4

clearance [1]: 0.0147 mL/min/kg
fraction unbound at 0.5 ug/ml [2]: 0.075
clearance [3]: 2.35 mL/min/kg
k el [4]: 1.68e-06 s⁻¹
fraction unbound at 5 ug/ml [5]: 0.078
fraction unbound [6]: 0.08
fraction unbound at 50 ug/ml [7]: 0.102
fraction unbound [8]: 0.078
CL (Rattus norvegicus): 9.38 mL/min/kg
half-life [9]: 4.1 h
Cp (Plasma [10]): 2500 ng/mL
fraction unbound [11]: 0.197
clearance [12]: 10.5 mL/min/kg
Cp (Plasma [13]): 600 ng/mL
fraction unbound [14]: 0.197
Drug excretion [15]: 44.6%
AUC(0-inf) [16]: 802 ng·h/mL
Vd [17]: 0.14 L/kg
concentration at 5 min [18]: 4690 ng/mL
dose excreted [19]: 19.5%
Drug excretion [20]: 7.7%
Structure (SMILES): N[14c]1[14cH][14cH][14c](OS(=O)(=O)O)[14cH][14c]1Cl
